Drawing on ChEMBL document CHEMBL1926543, “Unprecedented synthesis, in vitro and in vivo anti-cancer evaluation of novel triazolonaphthalimide derivatives” (Eur J Med Chem, 2012), this text covers IC50 and Activity for 14 compounds.

For series [1], the system named is PC-3. The series can be described thus: Cytotoxicity against human PC3 cells after 72 hrs by MTT assay. The format is functional, cell-based. The settings on record: PC-3, 72 h. In outline: (§1)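 Cells seeded at 3.5 × 10⁴ cells/mL and pre-incubated 24 h at 37 °C, 5% CO₂; compounds diluted in DMSO and added for a further 72 h, with DMSO (final 0.5%) as control. Surviving cells measured by MTT, OD read at 492/620 nm; IC50 as mean of triplicate experiments.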
For orientation: Formazan colour is commonly taken as a measure of viable cells.

Series [2] concerns SK-OV-3. The series can be described thus: Cytotoxicity against human SKOV3 cells after 72 hrs by MTT assay. Format: functional, cell-based. The settings on record: SK-OV-3, 72 h. In outline:
as §1

A short description of series [3]: Cytotoxicity against human U87MG cells after 72 hrs by MTT assay. Format: functional, cell-based, U-87MG ATCC. The following applies: U-87 MG. In outline:
as §1

The subject of series [4] is HepG2. Kind of series: Cytotoxicity against human HepG2 after 72 hrs by MTT assay. The following applies: HepG2, 72 h. The format is functional, cell-based. In outline: as §1
The test system of series [5] is HCT-116. The series can be described thus: Cytotoxicity against human HCT116 cells after 72 hrs by MTT assay. The format is functional, cell-based. The following applies: HCT-116, 72 h. In outline:
as §1

Series [6] can be described thus: Cytotoxicity against human HK2 cells after 72 hrs by MTT assay. Format: cell-based. The settings on record: HK-2, 72 h. In outline: as §1
Series [7] relates to CCRF S-180. The series can be described thus: Antitumor activity against mouse S180 cells xenografted in ip dosed ICR mouse assessed as tumor growth suppression administered qd for 7 days measured on day 8. The format is functional, organism-based. In outline: (§2)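 S-180 sarcoma cells implanted in ICR mice (2.5 × 10⁶ or 3 × 10⁶ cells/animal, depending on batch); ten animals per group, allocated by body weight. Dosed intraperitoneally once daily for seven consecutive days in 0.9% physiological saline; saline-only model group and amonafide 30 mg/kg positive control. Body weights recorded every two days; tumours excised and weighed 24 h after last injection; suppression relative to control group.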

Series [8] relates to CCRF S-180. The series can be described thus: Antitumor activity against mouse S180 cells xenografted in ICR mouse assessed as tumor growth suppression at 30 mg/kg, ip qd for 7 days measured on day 8 relative to control. Format: functional. The following applies: route intraperitoneal. In outline:
as §2

Series [9] has as its system CCRF S-180. Kind of series: Antitumor activity against mouse S180 cells xenografted in ICR mouse assessed as tumor growth suppression at 45 mg/kg, ip qd for 7 days measured on day 8 relative to control. Format: functional. The following applies: route intraperitoneal. In outline: as §2
A short description of series [10]: Cytotoxicity against human L02 cells after 72 hrs by MTT assay. Format: cell-based. The following applies: L02, 72 h. In outline:
as §1

For series [11], the system named is CCRF S-180. The series can be described thus: Antitumor activity against mouse S180 cells xenografted in ICR mouse assessed as tumor growth suppression at 60 mg/kg, ip qd for 7 days measured on day 8 relative to control. Format: functional. The settings on record: route intraperitoneal. In outline:
as §2

The subject of series [12] is CCRF S-180. The series can be described thus: Antitumor activity against mouse S180 cells xenografted in ICR mouse assessed as tumor growth suppression at 7.5 mg/kg, ip qd for 7 days measured on day 8. Format: functional. The settings on record: route intraperitoneal. In outline:
as §2

Series [13] has as its system Mus musculus. Kind of series: Toxicity in mouse S180 cells xenografted ICR mouse assessed as mortality at 15 to 30 mg/kg, ip qd for 7 days. Further details: dose 15-30 mg/kg, route intraperitoneal. The format is organism-based, CCRF S-180. The settings on record: in vivo, 168 h. In outline: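 S-180 sarcoma cells implanted into ICR mice (3 × 10⁶ cells/animal for this batch), ten animals per group allocated by weight. Drug dissolved in 0.9% saline (stock 0.75–3 mg/mL) and given intraperitoneally once daily for seven consecutive days at 7.5, 15 or 30 mg/kg; saline-only model group. Body weight recorded every two days; tumors excised and weighed 24 h after last injection.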

Structures are written as SMILES.

For orientation: IC50 means the concentration at which inhibition is half-maximal. Read a high IC50 as weaker potency. Take `COc1ccc(Nc2cc3c4c(cccc4c2)C(=O)N(CCN(C)C)C3=O)cc1`: the IC50 in series [1] stood at 1620 nM; in series [2] it was 2340 nM; in series [3], 2520 nM; in [4] it was 900 nM; in series [5] it was 1240 nM.

As for `CN(C)CCCN1C(=O)c2cccc3c2c(cc2nnn(C)c23)C1=O`, the IC50 was determined as 3210 nM in series [1]; 2000 nM in series [2]; 1140 nM in [3]; 970 nM in [4]; 1350 nM in series [5].

`CN(C)CCCn1nnc2cc3c4c(cccc4c21)C(=O)N(CCN(C)C)C3=O`: the IC50 in series [1] stood at 710 nM; in [2], 400 nM; in [3], 140 nM; in series [4] it was 180 nM; in series [5], 150 nM.

As for `Cn1nnc2cc3c4c(cccc4c21)C(=O)N(CC[N+](C)(C)[O-])C3=O`, the IC50 was 108000 nM in series [6]; over 10000 nM in [1]; 142000 nM in [10]; over 10000 nM in [2]; over 10000 nM in series [3]; over 10000 nM in series [4]. This compound registered an IC50 in [5] of over 10000 nM. The Activity entry in [7] was “Dose-dependent effect”; in [8], 4.83%; in series [9] it was 46.18%; in [11] it was 62.74%.

In the case of `CN(C)CCCN1C(=O)c2cccc3c2c(cc2nnn(CCO)c23)C1=O`, the IC50 in [1] came to 25000 nM; in series [2], 9640 nM; in [3], 4310 nM; in series [4], 5210 nM; in series [5], 7730 nM.

Regarding `CCCCn1nnc2cc3c4c(cccc4c21)C(=O)N(CCN(C)C)C3=O`, the IC50 in series [1] came out at 4770 nM; in series [2], 2550 nM; in [3] it was 1460 nM; in series [4], 1010 nM; in series [5], 1820 nM.

In the case of `CN(C)CCN1C(=O)c2cccc3cc(Nc4ccc([N+](=O)[O-])cc4)cc(c23)C1=O`, the IC50 in [1] came out at 410 nM; in [2], 1320 nM; in [3], 620 nM; in series [4] it was 410 nM; in series [5] it was 620 nM.

In the case of `CN(C)CCN1C(=O)c2cccc3c2c(cc2nnn(C)c23)C1=O`, the half-inhibitory concentration (IC50) was 990 nM in [6]; 1580 nM in series [1]; 1770 nM in series [10]; 1170 nM in series [2]; 450 nM in [3]; 680 nM in series [4]. It took 650 nM to reach half-maximal inhibition in series [5] (IC50). Also, the Activity is given as 26.25% in series [12] and “Toxic” in series [13].

Consider `CN(C)CCN1C(=O)c2cccc3c2c(cc2nnn(CCN(C)C)c23)C1=O`, for which the half-inhibitory concentration (IC50) in [1] turned out to be 730 nM; in series [2], 350 nM; in series [3] it was 130 nM; in series [4] it was 170 nM; in [5], 190 nM.

`CN(C)CCN1C(=O)c2cccc3cc(N)cc(c23)C1=O` [AMONAFIDE]: the IC50 came to 8050 nM in series [1]; 8830 nM in series [2]; 2800 nM in [3]; 1410 nM in series [4]; 4550 nM in series [5].

In the case of `CCCCn1nnc2cc3c4c(cccc4c21)C(=O)N(CCCN(C)C)C3=O`, the IC50 in series [1] is 15500 nM; in series [2] it was 8930 nM; in series [3], 6320 nM; in series [4], 5770 nM; in series [5] it was 6340 nM.

Consider `CN(C)CCCN1C(=O)c2cccc3c2c(cc2nnn(CCN(C)C)c23)C1=O`, for which the IC50 in series [1] came to 3280 nM; in [2], 640 nM; in series [3] it was 370 nM; in series [4], 780 nM; in series [5] it was 390 nM.

On to `CN(C)CCCN1C(=O)c2cccc3c2c(cc2nnn(CCCN(C)C)c23)C1=O`, for which the IC50 was determined as 1200 nM in [1]; 460 nM in series [2]; 300 nM in series [3]; 290 nM in series [4]; 350 nM in series [5].

`CN(C)CCN1C(=O)c2cccc3c2c(cc2nnn(CCO)c23)C1=O`: the IC50 in series [1] came to 4290 nM; in [2], 2530 nM; in series [3], 1220 nM; in series [4] it was 1070 nM; in series [5], 1420 nM.
